TbMetRS inhib: blocks T. brucei methionyl-tRNA synthetase activity. purified T. brucei MetRS, ATP depletion, Kinase-Glo luminescence. inhibition, % at 11.9 µM. hit rate 0.4% among 360,000. AID 624268;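 active = inhibition above a per-plate cutoff of the control wells' mean inhibition plus 3 SD, cut at about 5.5% in these data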;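 note: 0% = DMSO wells median and 100% = median of wells with control inhibitor compound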
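Dosing: 11.9 µM compound single dose, 0.9% DMSO; Assay system: purified T. brucei MetRS enzyme; Measured by: Kinase-Glo luciferase luminescence reporting remaining unconsumed ATP; Schedule: 15 min plus 2 h at 25 °C.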
PHOSPHO1 block: PHOSPHO1 (human) inhibition; AID 1565; hit rate 1.1% among 290,000; recombinant PHOSPHO1, absorbance phosphatase assay; Q8TCT1; inhibition, % at 13.3 µM; in the data active = inhibition above about 60%
A3G deaminase: blocks human APOBEC3G single-stranded DNA deamination. recombinant A3G, ssDNA deamination FAM/TAMRA fluorescence. inhibition, % at 20 µM. hit rate 0.28% among 330,000;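 active = inhibition of at least 40% at 20 µM, with no more than 30% in the related APOBEC3A deaminase screen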;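 note: plate controls were DMSO wells with A3G for no effect and wells lacking A3G enzyme for full effect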
APOBEC3A inh: human APOBEC3A DNA deaminase inhibition; P31941; recombinant A3A, FAM/TAMRA ssDNA deamination fluorescence; inhibition, % at 20 µM; hit rate 0.41% among 330,000;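 active = at least 40% inhibition at 20 µM here, with at most 30% in a related deaminase screen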;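 note: plate controls were A3A with DMSO for no effect and wells lacking A3A enzyme for full effect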
pCIP destab: lowers stability of the mouse p/CIP coactivator protein. decrease of EGFP signal, % at 10 µM. Q05BA5. hit rate 0.01% among 290,000. F442A p/CIP-EGFP cells, EGFP fluorescence, 16 h. AID 1984;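 active = EGFP signal decrease of at least 30% at 10 µM or well 3 SD below plate mean, unless failing retest; inactive = the rest, including hits failing retest or dose response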
APOBEC3A confirm: confirmation of human APOBEC3A DNA deaminase inhibitors. shares compounds with APOBEC3A inh. recombinant A3A, ssDNA deaminase UDG fluorescence assay. inhibition, % at 20 µM. hit rate 63% among 1,400;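 active = inhibition reaching a set limit, 80% of the first screen's cutoff, at 20 µM in any replicate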;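 note: plate controls were DMSO wells with A3A for no effect and wells lacking A3A enzyme for full effect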
UDG ctr A3A: inhibits UDG, flagging false APOBEC3A inhibitors; shares compounds with APOBEC3A inh; UDG counterscreen, FAM/TAMRA uracil oligo fluorescence; inhibition, % at 20 µM; 1,000 tested, under 10 active; AID 504714; call rule not given here
Starred values were filed as active, the others as inactive. An excerpt weighted towards active compounds, which were near 1.8% of everything screened.

CCc1noc(C)c1C(=O)NNC(=O)c1cc(OC)c(OC)c(OC)c1 was read as TbMetRS inhib 0, A3G deaminase 9, APOBEC3A inh 62*, APOBEC3A confirm 54* and UDG ctr A3A -1.
CCN1/C(=C/c2ccc3cc(C)cc(C)c3[n+]2CC)Sc2cc(C)ccc21 was read as TbMetRS inhib 0, PHOSPHO1 block -100 and pCIP destab -192.
`CSC1=C(C#N)C(c2ccc(C)cc2)C2=C(CCCC2=O)N1` (stereo not given) gave TbMetRS inhib 0, PHOSPHO1 block 14, A3G deaminase -5, APOBEC3A inh 1 and pCIP destab -5.
For Nc1cc(OCc2ccccc2)ccc1OCc1ccccc1 the results were TbMetRS inhib 0.
Screening Nn1c(SCc2nc3ccccc3[nH]2)nnc1-c1ccccc1 returned TbMetRS inhib 0, PHOSPHO1 block 56, A3G deaminase -6, APOBEC3A inh 1 and pCIP destab 2.
CO/N=C/c1ccc(N2CCCC2)c([N+](=O)[O-])c1 was read as TbMetRS inhib 0, PHOSPHO1 block 20, A3G deaminase 7, APOBEC3A inh 10 and pCIP destab -6.
For CC1CC(C)CN(CCCNC(=O)c2ccc(CNS(=O)(=O)c3ccc(F)cc3)cc2)C1 (stereo not given) the results were TbMetRS inhib 0, PHOSPHO1 block 75*, A3G deaminase 1, APOBEC3A inh 0 and pCIP destab -6.
CCOc1c(Br)cc(Br)cc1/C=C1\SC(N)=NC1=O was read as TbMetRS inhib -1, PHOSPHO1 block -6, A3G deaminase 18, APOBEC3A inh 69*, pCIP destab 10, APOBEC3A confirm 82* and UDG ctr A3A 2.
For CCOC(=O)C1=C(C)N=C2SCCC(=O)N2C1c1cc(Br)ccc1OC (stereo not given) the results were TbMetRS inhib 0, A3G deaminase -4, APOBEC3A inh 40*, APOBEC3A confirm -7 and UDG ctr A3A -1.
For O=C(CSc1ncnc2nc[nH]c12)Nc1ccccc1C(F)(F)F the results were TbMetRS inhib 0, PHOSPHO1 block 79*, A3G deaminase 25, APOBEC3A inh 57*, pCIP destab 1, APOBEC3A confirm 39* and UDG ctr A3A -4.
`O=C(Nc1ccccc1)c1ccc(CSc2ncccn2)cc1` gave TbMetRS inhib -1, PHOSPHO1 block -14, A3G deaminase 19, APOBEC3A inh 43*, pCIP destab -15 and APOBEC3A confirm 20.
Screening COc1cc([N+](=O)[O-])ccc1NC(=O)NCc1ccco1 returned TbMetRS inhib -1, PHOSPHO1 block 32, A3G deaminase -1, APOBEC3A inh -1 and pCIP destab -5.
`O=C(COc1cccc(C(F)(F)F)c1)NCC(c1ccco1)N1CCCC1` (stereo not given) gave TbMetRS inhib 0, A3G deaminase 2, APOBEC3A inh 46* and APOBEC3A confirm 3.
For Cc1ccc(NC(=O)C23CCC(C)(C(=O)[C@H]2Br)C3(C)C)cc1 (stereo not given in full) the results were TbMetRS inhib 0, PHOSPHO1 block 28, A3G deaminase -6, APOBEC3A inh -1 and pCIP destab -10.
Screening CC(C)N1CC(O)=C(c2ccccc2)C1=N returned TbMetRS inhib 0, PHOSPHO1 block 7, A3G deaminase -3, APOBEC3A inh 74*, pCIP destab -50, APOBEC3A confirm -1 and UDG ctr A3A 4.
For CC(C)C(NC(=O)c1ccccc1F)C(=O)NCc1ccc(F)cc1 (stereo not given) the results were TbMetRS inhib 0, PHOSPHO1 block 4, A3G deaminase 3, APOBEC3A inh 40*, pCIP destab 0 and APOBEC3A confirm 13.
`O=C(Nc1ccccc1)C1=C[C@@H](c2ccc3c(c2)OCO3)C[C@@H](OCCCCO)O1` gave TbMetRS inhib 0, A3G deaminase -10 and APOBEC3A inh -5.
Screening CCCCn1c(SCC(=O)c2ccc(O)cc2O)nc2cc(S(N)(=O)=O)ccc21 returned TbMetRS inhib 0, PHOSPHO1 block -3, A3G deaminase -1, APOBEC3A inh -5 and pCIP destab 17.
For CC[n+]1c(/C=C/c2ccc(OC(C)=O)c(OC)c2)ccc2ccccc21 the results were TbMetRS inhib -1, PHOSPHO1 block 1, A3G deaminase 20, APOBEC3A inh 53*, pCIP destab -6 and APOBEC3A confirm 58*.
For COc1ccc(OC)c(NS(=O)(=O)c2cccs2)c1 the results were TbMetRS inhib 0, PHOSPHO1 block 19, A3G deaminase -5, APOBEC3A inh 62*, pCIP destab -2, APOBEC3A confirm -1 and UDG ctr A3A 3.
Screening CN(C)CCNc1ncnc2c1ncn2[C@H]1CN(Cc2cccs2)C[C@@H](CO)O1 returned TbMetRS inhib -1.
For O=C(O)C1CCCCC1C(=O)Nc1cccc(Br)c1 (stereo not given) the results were TbMetRS inhib -1, A3G deaminase 24, APOBEC3A inh 94* and APOBEC3A confirm 91*.
Screening Cc1sc(NC(=O)c2sc3nc4c(C)cccc4cc3c2N)c(C#N)c1C returned TbMetRS inhib 0, PHOSPHO1 block 12, A3G deaminase 3, APOBEC3A inh 3 and pCIP destab -6.
Screening COc1cc(NC(=S)NCc2cccnc2)cc(OC)c1 returned TbMetRS inhib 0, PHOSPHO1 block -6, A3G deaminase -7, APOBEC3A inh -3 and pCIP destab -23.
`CCN(CC)c1ccc(/C=C/c2ccc3ccc(OC)cc3[n+]2CC)cc1` gave TbMetRS inhib -1, PHOSPHO1 block 22, A3G deaminase 26, APOBEC3A inh 75*, pCIP destab -28, APOBEC3A confirm 84* and UDG ctr A3A 0.
For C[C@H](CO)N1C[C@H](C)[C@@H](CN(C)C(=O)Nc2ccc(C(F)(F)F)cc2)Oc2ccc(NS(=O)(=O)c3cn(C)cn3)cc2C1=O the results were TbMetRS inhib 0, A3G deaminase -3 and APOBEC3A inh -2.
CC(=O)Nc1cc(-c2ccccc2)ccc1O was read as TbMetRS inhib -1, PHOSPHO1 block 90*, A3G deaminase 16, APOBEC3A inh 47*, pCIP destab 5, APOBEC3A confirm 60* and UDG ctr A3A -3.
`O=C(CCNC(=O)c1ccc([N+](=O)[O-])cc1)Nc1nccs1` gave TbMetRS inhib 0, PHOSPHO1 block -28, A3G deaminase 13, APOBEC3A inh 47*, pCIP destab 11 and APOBEC3A confirm 2.
For CCOC(=O)C1Nc2ccc(C(=O)O)cc2C2C=CCC12 (stereo not given) the results were TbMetRS inhib 0, PHOSPHO1 block 3, A3G deaminase 27, APOBEC3A inh 81*, pCIP destab 11, APOBEC3A confirm 89* and UDG ctr A3A 1.
